Source: ChEMBL document CHEMBL4011658 (J Med Chem, 2017)
≈ marks a conversion by molar mass, not a printed value. Calls of active or inactive are those of the source. No cut-off for these calls is given here. Residues, ends and D or L forms follow the SMILES beside them. *: point of attachment. NHBn = c1ccc(CN*)cc1

Experiments:
Cryptococcus neoformans = assay: Antifungal activity against Cryptococcus neoformans ATCC 90113 after 70 to 74 hrs by alamar blue dye based CLSI method; assay type: functional
SK-OV-3 = assay: Cytotoxicity against human SKOV3 cells assessed as reduction in cell viability after 48 hrs by neutral red uptake assay; assay type: cell-based; conditions: sk-ov-3, 48 h
In short: (§1)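 Cells seeded at 25 000 per well and grown 24 h to confluence, then exposed to peptides up to 10 μg/mL for 48 h; viability by modified neutral red uptake; doxorubicin positive control, DMSO negative control.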

SK-MEL = assay: Cytotoxicity against human SK-MEL cells assessed as reduction in cell viability after 48 hrs by neutral red uptake assay; assay type: cell-based; in short: as §1
BT-549 = assay: Cytotoxicity against human BT549 cells assessed as reduction in cell viability after 48 hrs by neutral red uptake assay; assay type: cell-based; conditions: bt-549, 48 h; in short: as §1
LLC-PK1 = assay: Cytotoxicity against pig LLC-PK1 cells assessed as reduction in cell viability after 48 hrs by neutral red uptake assay; assay type: cell-based, Sus scrofa; conditions: llc-pk1, 48 h; in short: as §1
Vero = assay: Cytotoxicity against African green monkey Vero cells assessed as reduction in cell viability after 48 hrs by neutral red uptake assay; assay type: cell-based; conditions: chlorocebus sabaeus; in short: as §1
[1] = Selectivity index, ratio of cytotoxicity against human SKOV3 cells to IC50 for Cryptococcus neoformans ATCC 90113; assay type: toxicity, cell-based; conditions: read-out: Selectivity Index
[2] = Selectivity index, ratio of cytotoxicity against human SK-MEL cells to IC50 for Cryptococcus neoformans ATCC 90113; assay type: toxicity, cell-based; conditions: read-out: Selectivity Index
[3] = Selectivity index, ratio of cytotoxicity against human BT549 cells to IC50 for Cryptococcus neoformans ATCC 90113; assay type: toxicity, cell-based; conditions: read-out: Selectivity Index
[4] = Selectivity index, ratio of cytotoxicity against pig LLC-PK1 cells to IC50 for Cryptococcus neoformans ATCC 90113; assay type: toxicity, cell-based; conditions: read-out: Selectivity Index
[5] = Selectivity index, ratio of cytotoxicity against African green monkey VERO cells to IC50 for Cryptococcus neoformans ATCC 90113; assay type: toxicity, cell-based; conditions: read-out: Selectivity Index
Escherichia coli = assay: Antibacterial activity against Escherichia coli ATCC 35218 after 16 to 20 hrs by alamar blue dye based CLSI method; assay type: functional
Candida = assay: Antifungal activity against Candida; assay type: functional
Aspergillus = assay: Antifungal activity against Aspergillus; assay type: functional

Compound | IC50 (Cryptococcus neoformans) | MFC (Cryptococcus neoformans) | MIC (Cryptococcus neoformans) | Activity (SK-OV-3) | Activity (SK-MEL) | Activity (BT-549) | Activity (LLC-PK1) | Activity (Vero) | selectivity ratio [1] | selectivity ratio [2] | selectivity ratio [3] | selectivity ratio [4] | selectivity ratio [5] | Activity (Escherichia coli) | Activity (Candida) | Activity (Aspergillus)
Cc1ccc(-c2nc(C[C@H](NC(=O)[C@H](Cc3c[nH]c4ccccc34)NC(=O)[C@@H](N)Cc3c[nH]c(-c4ccc(C)cc4)n3)C(=O)NCc3ccccc3)c[nH]2)cc1 | 5.56 µg/mL (≈ 7.43 µM) | 10 µg/mL (≈ 13.4 µM) | 10 µg/mL (≈ 13.4 µM) | > 10 µg/mL | > 10 µg/mL | > 10 µg/mL | > 10 µg/mL | > 10 µg/mL | > 1.8 | > 1.8 | > 1.8 | > 1.8 | > 1.8 | inactive | inactive | inactive
COc1ccc(-c2nc(C[C@H](NC(=O)[C@H](Cc3c[nH]c4ccccc34)NC(=O)[C@@H](N)Cc3c[nH]c(-c4ccc(OC)cc4)n3)C(=O)NCc3ccccc3)c[nH]2)cc1 | 7.2 µg/mL (≈ 9.23 µM) | > 20 µg/mL | > 20 µg/mL | > 10 µg/mL | > 10 µg/mL | > 10 µg/mL | > 10 µg/mL | > 10 µg/mL | > 1.4 | > 1.4 | > 1.4 | > 1.4 | > 1.4 | inactive | inactive | inactive
N[C@@H](Cc1cnc[nH]1)C(=O)N[C@@H](Cc1c[nH]c2ccccc12)C(=O)N[C@@H](Cc1cnc[nH]1)C(=O)NCc1ccccc1 (H-His-Trp-His-NHBn) | – | 10 µg/mL (≈ 17.6 µM) | 10 µg/mL (≈ 17.6 µM) | > 10 µg/mL | > 10 µg/mL | > 10 µg/mL | > 10 µg/mL | > 10 µg/mL | > 1.2 | > 1.2 | > 1.2 | > 1.2 | > 1.2 | inactive | inactive | inactive
COC(=O)[C@H](Cc1c[nH]cn1)NC(=O)[C@H](Cc1c[nH]c2ccccc12)NC(=O)[C@@H](N)Cc1c[nH]cn1 (H-His-Trp-His-OMe) | 9.81 µg/mL (≈ 19.9 µM) | 20 µg/mL (≈ 40.6 µM) | 20 µg/mL (≈ 40.6 µM) | > 10 µg/mL | > 10 µg/mL | > 10 µg/mL | > 10 µg/mL | > 10 µg/mL | > 1 | > 1 | > 1 | > 1 | > 1 | inactive | inactive | inactive
N[C@@H](Cc1c[nH]c(-c2ccc(-c3ccccc3)cc2)n1)C(=O)N[C@@H](Cc1c[nH]c2ccccc12)C(=O)N[C@@H](Cc1c[nH]c(-c2ccc(-c3ccccc3)cc2)n1)C(=O)NCc1ccccc1 | 1.4 µg/mL (≈ 1.61 µM) | 2.5 µg/mL (≈ 2.87 µM) | 2.5 µg/mL (≈ 2.87 µM) | > 10 µg/mL | > 10 µg/mL | > 10 µg/mL | > 10 µg/mL | > 10 µg/mL | > 7.1 | > 7.1 | > 7.1 | > 7.1 | > 7.1 | inactive | inactive | inactive
CC(C)(C)OC(=O)N[C@@H](Cc1c[nH]c(-c2ccc(-c3ccccc3)cc2)n1)C(=O)N[C@@H](Cc1c[nH]c2ccccc12)C(=O)N[C@@H](Cc1c[nH]c(-c2ccc(-c3ccccc3)cc2)n1)C(=O)NCc1ccccc1 | > 20 µg/mL | – | – | > 10 µg/mL | > 10 µg/mL | > 10 µg/mL | > 10 µg/mL | > 10 µg/mL | – | – | – | – | – | inactive | inactive | inactive
COC(=O)[C@H](Cc1c[nH]c(-c2ccccc2)n1)NC(=O)[C@H](Cc1c[nH]c2ccccc12)NC(=O)[C@H](Cc1c[nH]c(-c2ccccc2)n1)NC(=O)OC(C)(C)C | 9.14 µg/mL (≈ 12.3 µM) | > 20 µg/mL | > 20 µg/mL | > 10 µg/mL | > 10 µg/mL | > 10 µg/mL | > 10 µg/mL | > 10 µg/mL | > 1.1 | > 1.1 | > 1.1 | > 1.1 | > 1.1 | inactive | inactive | inactive
COC(=O)[C@H](Cc1c[nH]c(-c2ccc(C(C)(C)C)cc2)n1)NC(=O)[C@H](Cc1c[nH]c2ccccc12)NC(=O)[C@H](Cc1c[nH]c(-c2ccc(C(C)(C)C)cc2)n1)NC(=O)OC(C)(C)C | 1.27 µg/mL (≈ 1.48 µM) | 5 µg/mL (≈ 5.83 µM) | 5 µg/mL (≈ 5.83 µM) | > 10 µg/mL | > 10 µg/mL | > 10 µg/mL | > 10 µg/mL | > 10 µg/mL | > 7.9 | > 7.9 | > 7.9 | > 7.9 | > 7.9 | inactive | inactive | inactive
COC(=O)[C@H](Cc1c[nH]c(-c2ccc(-c3ccccc3)cc2)n1)NC(=O)[C@H](Cc1c[nH]c2ccccc12)NC(=O)[C@H](Cc1c[nH]c(-c2ccc(-c3ccccc3)cc2)n1)NC(=O)OC(C)(C)C | > 20 µg/mL | – | – | > 10 µg/mL | > 10 µg/mL | > 10 µg/mL | > 10 µg/mL | > 10 µg/mL | – | – | – | – | – | inactive | inactive | inactive
Cc1ccc(-c2nc(C[C@H](NC(=O)OC(C)(C)C)C(=O)N[C@@H](Cc3c[nH]c4ccccc34)C(=O)N[C@@H](Cc3c[nH]c(-c4ccc(C)cc4)n3)C(=O)NCc3ccccc3)c[nH]2)cc1 | 12.6 µg/mL (≈ 14.9 µM) | > 20 µg/mL | > 20 µg/mL | > 10 µg/mL | > 10 µg/mL | > 10 µg/mL | > 10 µg/mL | > 10 µg/mL | – | – | – | – | – | inactive | inactive | inactive
CC(C)(C)OC(=O)N[C@@H](Cc1c[nH]c(-c2ccc(C(C)(C)C)cc2)n1)C(=O)N[C@@H](Cc1c[nH]c2ccccc12)C(=O)N[C@@H](Cc1c[nH]c(-c2ccc(C(C)(C)C)cc2)n1)C(=O)NCc1ccccc1 | > 20 µg/mL | – | – | > 10 µg/mL | > 10 µg/mL | > 10 µg/mL | > 10 µg/mL | > 10 µg/mL | – | – | – | – | – | inactive | inactive | inactive
